In PMC3495823 (Cell Cycle, 2012):

Key:
[1] = Tissue distribution by LC-MS/MS after intraperitoneal injection; assay type: in vivo, mouse; conditions: 20 mg/kg i.p.
How it was run: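 Mice received 20 mg/kg in peanut oil i.p. or by oral gavage; tissues and cardiac blood were taken 1, 4 and 24 h later, with brain cortex and cerebellum at 4 h. Weighed tissues (or 30 µL serum in water) were extracted three times with dichloromethane and analysed by ESI-positive LC-MS/MS. Levels came from peak AUC against calibration curves, with internal-standard normalization for quantification; three samples per point.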

[2] = Octanol-PBS partition coefficient; assay type: physicochemical; conditions: n-octanol/PBS, pH 7.4
How it was run: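 Shake-flask method: 1 mg compound was dissolved in 1 mL octanol-saturated PBS pH 7.4 and shaken with 1 mL PBS-saturated octanol for 24 h at 37°C. Phases were separated by centrifugation (10,000 rpm, 10 min) and each was analysed by LC-MS/MS. LogD7.4 was calculated from the ratio of peak AUCs, each normalized to its injection volume.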

[3] = normal mice, 4 hours after injection

CC(C)[C@H](CO)Nc1nc(Nc2ccc(C(=O)O)c(Cl)c2)c2ncn(C(C)C)c2n1 [PVB, purvalanol B]
detection in kidney, spleen, pancreas, prostate lung and serum [1]: detected | overall tissue and serum levels compared with VMY [1]: lower than VMY | concentration in cerebellar tissue [1, 3]: not detected | concentration in cortical tissue [1, 3]: not detected | logD [2]: 0.15 ± 0.002
